The GI50 is the concentration at which growth is held to half of that of the control. Low values mean greater sensitivity of the cells, high ones lower sensitivity of the cells. One may read the LC50 as the concentration that kills 50% of the test population. Low values mean greater toxicity, high ones lower toxicity. As a reminder, the TGI is the concentration giving total growth inhibition. A low value points to greater sensitivity of the cells.

This test is described as follows: Cytotoxicity against human NCI60 cells by NCI protocol based assay. Format: functional. Put shortly: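 NCI-60 human tumour cell line panel run per the NCI protocol, with ethanol used as solvent in place of DMSO. Single-dose screen at 10 μM first, then five-dose assay from 10 nM to 100 μM at log10 intervals. Percent growth was plotted against concentration for each cell line, and GI50, TGI and LC50 were calculated from the dose–response curves.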

As for `Cc1cc(O)c2c3c(ncc2c1)C(=O)c1c(O[C@H]2C[C@@H](O)[C@@H](O)[C@H](C)O2)cccc1C3=O`, the GI50 was determined as 2.14 µM, the median lethal concentration (LC50) is 18.2 µM and the TGI is 5.75 µM.
`CCCC1C(=O)OC2c3cc(C)cc(O)c3C3=C(C(=O)c4c(O[C@H]5C[C@@H](O)[C@@H](O)[C@H](C)O5)cccc4C3=O)N12` (stereo partly drawn) showed a GI50 of 4.79 µM, a median lethal concentration (LC50) of 19 µM and a concentration for total growth inhibition (TGI) of 10 µM.
Compound `CCCCC1C(=O)OC2c3cc(C)cc(O)c3C3=C(C(=O)c4c(O[C@H]5C[C@@H](O)[C@@H](O)[C@H](C)O5)cccc4C3=O)N12` (stereo partly drawn) showed a 50% growth inhibitory concentration (GI50) of 3.89 µM, a 50% lethal concentration (LC50) of 18 µM and a total growth inhibition concentration (TGI) of 8.7 µM.
The compound `CC(=O)O[C@H]1O[C@@H](n2cc(COC[C@H]3C(=O)OC4c5cc(C)cc(O)c5C5=C(C(=O)c6c(O[C@H]7C[C@@H](O)[C@@H](O)[C@H](C)O7)cccc6C5=O)N43)nn2)[C@@H](OC(C)=O)[C@@H](OC(C)=O)[C@@H]1OC(C)=O` (stereo partly drawn) registered a 50% growth inhibitory concentration (GI50) of 3.5 µM, a 50% lethal concentration (LC50) of 11.8 µM and a total growth inhibition concentration (TGI) of 7.2 µM.
In turn, `Cc1cc(O)c2c(c1)C1OC(=O)[C@H](COCc3cn(Cc4ccccc4)nn3)N1C1=C2C(=O)c2cccc(O[C@H]3C[C@@H](O)[C@@H](O)[C@H](C)O3)c2C1=O` (stereo partly drawn) had a GI50 of 6.1 µM, a 50% lethal concentration (LC50) of 14.9 µM and a concentration for total growth inhibition (TGI) of 11.9 µM.
`CC(=O)O[C@@H]1[C@@H](OC(C)=O)[C@H](C)O[C@@H](n2cc(COC[C@H]3C(=O)OC4c5cc(C)cc(O)c5C5=C(C(=O)c6c(O[C@H]7C[C@@H](O)[C@@H](O)[C@H](C)O7)cccc6C5=O)N43)nn2)[C@@H]1OC(C)=O` (stereo partly drawn) came in with a 50% growth inhibitory concentration (GI50) of 3.1 µM, an LC50 of 11.6 µM and a TGI of 6.8 µM.
Turning to `CC(=O)OC[C@@H]1O[C@@H](n2cc(COC[C@H]3C(=O)OC4c5cc(C)cc(O)c5C5=C(C(=O)c6c(O[C@H]7C[C@@H](O)[C@@H](O)[C@H](C)O7)cccc6C5=O)N43)nn2)[C@H](OC(C)=O)[C@H](OC(C)=O)[C@H]1OC(C)=O` (stereo partly drawn), growth was halved (GI50) at 3.7 µM, the LC50 was 10.9 µM and the total growth inhibition concentration (TGI) amounted to 6.6 µM.
In turn, `CC(=O)O[C@@H]1[C@@H](OC(C)=O)[C@H](C)O[C@H](n2cc(COC[C@H]3C(=O)OC4c5cc(C)cc(O)c5C5=C(C(=O)c6c(O[C@H]7C[C@@H](O)[C@@H](O)[C@H](C)O7)cccc6C5=O)N43)nn2)[C@@H]1OC(C)=O` (stereo partly drawn) returned a GI50 of 3.1 µM, a 50% lethal concentration (LC50) of 9.8 µM and a TGI of 6.3 µM.
The like results for `Cc1cc(O)c2c(c1)[C@@H]1OC(=O)CN1C1=C2C(=O)c2cccc(O[C@H]3C[C@@H](O)[C@@H](O)[C@H](C)O3)c2C1=O` [JADOMYCIN G] were, in that order, 1.68 µM, 38.5 µM and 9.6 µM.
As for `Cc1cc(O)c2c(c1)[C@@H]1OC(=O)[C@H](CC(C)C)N1C1=C2C(=O)c2cccc(O[C@H]3C[C@@H](O)[C@@H](O)[C@H](C)O3)c2C1=O` [JADOMYCIN L], the 50% growth inhibitory concentration (GI50) was determined as 1.82 µM, the 50% lethal concentration (LC50) was found to be 9.3 µM and the concentration for total growth inhibition (TGI) came out at 4.1 µM.
In the case of `Cc1cc(O)c2c(c1)[C@@H]1OC(=O)[C@H]([C@H](C)O)N1C1=C2C(=O)c2cccc(O[C@H]3C[C@@H](O)[C@@H](O)[C@H](C)O3)c2C1=O` [JADOMYCIN T], halving of growth (GI50) required 1.35 µM, the median lethal concentration (LC50) was 6.5 µM and the total growth inhibition concentration (TGI) came out at 3.02 µM.

(Values after ChEMBL document CHEMBL3593171, “Characterization of l-Digitoxosyl-phenanthroviridin from Streptomyces venezuelae ISP5230” (2015).)
